# Assay results gathered from unrelated publications.
# Compare with care: the assays were run in different laboratories.
# SMARCA2: SWI/SNF-related matrix-associated actin-dependent regulator of chromatin subfamily A member 2 (SMARCA2, Homo sapiens, UniProt P51531)
# PADI2: Protein-arginine deiminase type-2 (PADI2, Homo sapiens, UniProt Q9Y2J8)
# Blk: Tyrosine-protein kinase Blk (Blk, Mus musculus, UniProt P16277)
# BRAF V600E: Serine/threonine-protein kinase B-raf (BRAF, Homo sapiens, UniProt P15056, V600E)
# BPTF: Nucleosome-remodeling factor subunit BPTF (BPTF, Homo sapiens, UniProt Q12830)
# DRD2: D(2) dopamine receptor (DRD2, Homo sapiens, UniProt P14416)
# Map2k4: Dual specificity mitogen-activated protein kinase kinase 4 (Map2k4, Mus musculus, UniProt P47809)
SMILES,target,test,test system,setting,endpoint,result
CCC(C)/C=C1\CCn2c1nc(=O)c1c(Cl)cccc12 (stereo not shown),SMARCA2,"thermal stability, DSF",,100 µM,ΔTm,3.77 °C
NCCCC[C@H](NC(=O)[C@@H]1CCCN1C(=O)[C@@H]1CSSC[C@H](NC(=O)CNC(=O)CNC(=O)CN)C(=O)N[C@@H](Cc2ccc(O)cc2)C(=O)N[C@@H](Cc2ccccc2)C(=O)N[C@@H](CCC(N)=O)C(=O)N[C@@H](CC(N)=O)C(=O)N1)C(=O)NCC(N)=O,"Vasopressin V2 receptor (AVPR2, Homo sapiens, UniProt P30518)","cAMP, agonist, TR-FRET",CHO-K1,,Emax,~100%
N=C(CCl)NCCC[C@H](NC(=O)c1ccc(-c2ccccc2)cc1)c1nn[nH]n1,PADI2,"enzyme activity, inhibitor",,,kinact/KI,37.2 M⁻¹ s⁻¹
CCCOc1ccc(OC)c(F)c1C(=O)c1ccc(C(=O)N[C@@H]2CNC[C@H]2NC(=O)c2ccc3[nH]ncc3c2)cc1,Blk,"enzyme activity, inhibitor",,10 µM,remaining activity,42%
Cc1ccc(C(CS(=O)(=O)c2ccccc2)=NNC(N)=S)cc1,BRAF V600E,"enzyme activity, inhibitor, ATP luminescence",,10 µM,inhibition,88%
CCC(CC)C1CC12CCn1c2nc(=O)c2c(Cl)cccc21 (stereo not shown),SMARCA2,"thermal stability, DSF",,100 µM,ΔTm,1.4 °C
Cc1cc2c(cc1N1C(=O)c3cccc4c(Cl)ccc(c34)C1=O)n(C)c(=O)n2C,BPTF,"thermal stability, DSF",,10 µM,ΔTm,0 °C
CC(C)c1ccccc1OCCOCC(O)CN1CCN(c2cccc(C(F)(F)F)c2)CC1 (stereo not shown),DRD2,"enzyme activity, inhibitor",,10 µM,inhibition,37.8%
CC(C)(C)n1nnc([C@H](CCCNC(=N)CCl)NC(=O)c2ccc(-c3ccccc3)cc2)n1,PADI2,"enzyme activity, inhibitor",,,kinact/KI,182 M⁻¹ s⁻¹
CCC(/C=C1\CCCn2c1nc(=O)c1c(Cl)cccc12)CC,SMARCA2,"thermal stability, DSF",,100 µM,ΔTm,0.48 °C
Cc1ccc(C(CS(=O)(=O)c2ccccc2)=NNc2nc(C)c(N=Nc3cccc(C)c3)s2)cc1,BRAF V600E,"enzyme activity, inhibitor, ATP luminescence",,10 µM,inhibition,92%
Cc1ccc(NC(=O)c2ccc(C)c(C(F)(F)F)c2)cc1C#Cc1nn(C2CCC(O)CC2)c2ncnc(N)c12 (stereo not shown),Map2k4,cell-free assay,,10 µM,remaining signal,49%
Cc1ccc(Nc2nccc(N(C)c3ccc4c(C)n(C)nc4c3)n2)cc1S(N)(=O)=O,Blk,"enzyme activity, inhibitor",,10 µM,inhibition,73%
CC(C)(C)n1nnc([C@H](CCCNC(=N)CF)NC(=O)c2ccccc2C(=O)O)n1,PADI2,"enzyme activity, inhibitor",,,kinact/KI,2020 M⁻¹ s⁻¹
CC/C=C1\CCn2c1nc(=O)c1c(Cl)cccc12,SMARCA2,"thermal stability, DSF",,100 µM,ΔTm,-1.47 °C
COc1ccc(S(N)(=O)=O)cc1C(=O)NCCCN1CCN(c2ccccc2OC)CC1,DRD2,"enzyme activity, inhibitor",,10 µM,inhibition,62.4%
C[S+]([O-])c1ccc(-c2nc(-c3ccncc3)c(-c3ccc(F)cc3)[nH]2)cc1 (stereo not shown),SMARCA2,"thermal stability, DSF",,10 µM,ΔTm,0.31 °C
N=C(CCl)NCCC[C@H](NC(=O)c1ccccc1C(=O)O)c1nn[nH]n1,PADI2,"enzyme activity, inhibitor",,,kinact/KI,162 M⁻¹ s⁻¹
Cc1ccc(C(CS(=O)(=O)c2ccccc2)=NN=C2N=C(c3ccc(C)cc3)CS2)cc1,BRAF V600E,"enzyme activity, inhibitor, ATP luminescence",,10 nM,inhibition,22%
CCC(/C=C1\CCn2c1nc(=O)c1cc(O)ccc12)CC,SMARCA2,"thermal stability, DSF",,100 µM,ΔTm,-0.28 °C
Cc1ccc(C(CS(=O)(=O)c2ccccc2)=NN=C2N=C(c3ccc(Br)cc3)CS2)cc1,BRAF V600E,"enzyme activity, inhibitor, ATP luminescence",,10 µM,inhibition,92%
CCC(/C=C1\CCn2c1nc(=O)c1ccc(OC)cc12)CC,SMARCA2,"thermal stability, DSF",,100 µM,ΔTm,0 °C
Cc1cnc(NC2CCOCC2)nc1-n1cnc(C(=O)NC(CN)c2cc(F)cc(Cl)c2)c1 (stereo not shown),Map2k4,"enzyme activity, inhibitor, radiometric",,1 µM,remaining activity,63%
CCC(/C=C1\CCn2c1nc(=O)c1cc(Cl)ccc12)CC,SMARCA2,"thermal stability, DSF",,100 µM,ΔTm,-0.49 °C
CC(=O)N[C@H]1CSSC[C@@H](C(=O)N[C@H](Cc2c[nH]c3ccccc23)C(N)=O)NC(=O)[C@@H](Cc2ccccc2)NC(=O)[C@H](CCCNC(=N)N)NC1=O,"Melanocortin receptor 3 (MC3R, Homo sapiens, UniProt P41968)","cAMP, agonist",HEK293,3 min,Emax,0%
Cc1ncsc1-c1ccc(CNC(=O)[C@@H]2C[C@@H](O)CN2C(=O)[C@@H](NC(=O)C2(F)CC2)C(C)(C)C)c(OCCOCCOCCN2CCN(c3cc(-c4ccccc4O)nnc3N)CC2)c1,SMARCA2,"protein level, degrader",MV4-11,,Dmax,~65%
Oc1ccc(-c2nc(-c3ccncc3)c(-c3ccc(F)cc3)[nH]2)cc1,BPTF,"thermal stability, DSF",,10 µM,ΔTm,0.18 °C
Cc1ccc(C(=O)Nc2ccc(CN3CCN(C)CC3)c(C(F)(F)F)c2)cc1C#Cc1cnc2cccnn12,"Serine/threonine-protein kinase Nek5 (NEK5, Homo sapiens, UniProt Q6P3R8)","enzyme activity, inhibitor",,23.5 nM,remaining activity,97%
CC(C)(C)n1nnc([C@H](CCCNC(=N)CCl)NC(=O)c2ccccc2C(=O)O)n1,PADI2,"enzyme activity, inhibitor",,,kinact/KI,1000 M⁻¹ s⁻¹
CC(C)(C)C/C=C1\CCn2c1nc(=O)c1c(Cl)cccc12,SMARCA2,"thermal stability, DSF",,100 µM,ΔTm,1.61 °C
Cc1ccc(C(CS(=O)(=O)c2ccccc2)=NNc2nc(-c3ccc(OCCCCOc4ccc(-c5csc(NN=C(CS(=O)(=O)c6ccccc6)c6ccc(C)cc6)n5)cc4)cc3)cs2)cc1,BRAF V600E,"enzyme activity, inhibitor, ATP luminescence",,10 µM,inhibition,91%
Nc1ncnc2occ(-c3ccc(NC(=O)Nc4cc(C(F)(F)F)ccc4F)cc3)c12,"Mitogen-activated protein kinase 4 (MAPK4, Homo sapiens, UniProt P31152)","cell-free assay, inhibitor",,20 µM,remaining signal,100%
Cc1ccc(C(CS(=O)(=O)c2ccccc2)=NNc2nc(C)c(N=Nc3ccccc3)s2)cc1,BRAF V600E,"enzyme activity, inhibitor, ATP luminescence",,0.1 µM,inhibition,42%
NS(=O)(=O)c1ccc(Nc2nc(-c3ccc(F)cc3)c3ccccc3n2)cc1,SMARCA2,"binding, competition with immobilised ligand",,1 µM,remaining binding,74%
NC1=NCC(c2cccc3ccccc23)OC1 (stereo not shown),"Beta-secretase 1 (BACE1, Homo sapiens, UniProt P56817)","thermal stability, DSF",,"2.1 mM, pH 5.4",ΔTm,0.63 °C
Cc1cnc(Nc2ccc(OCCN3CCCC3)cc2)nc1Nc1cccc(S(=O)(=O)NC(C)(C)C)c1,SMARCA2,"thermal stability, DSF",,10 µM,ΔTm,-0.09 °C
CC(C)(C)c1nc(-c2cccc(NS(=O)(=O)c3c(F)cccc3F)c2F)c(-c2ccnc(N)n2)s1,BRAF V600E,"enzyme activity, inhibitor, ATP luminescence",,10 nM,inhibition,34%
